Experimental data from ChEMBL document CHEMBL5705892, “MK-2206, an allosteric Akt inhibitor, enhances antitumor efficacy by standard chemotherapeutic agents or molecular targeted drugs in vitro and in vivo” (Mol Cancer Ther, 2010).
Activity calls are given as the source filed them. The rule behind the calls is not given here.

Experiments:
SK-OV-3 = test: Synergistic antiproliferative activity against human SK-OV-3 cells assessed as combination index at ED50 treated 24 hrs prior to lapatinib and measured after 72 hrs by celltiter-glo assay; assay type: functional; settings: time 96 hrs
[1] = Toxicity in human NCI-H292 cells xenografted CD-1 mouse assessed as weight loss at 360 mg/kg, po administered once a week for 2 weeks starting 2 hrs post-erlotinib treatment and measured during compound dosing; assay type: organism-based; settings: in vivo, 336 h
Outline: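 NCI-H292 cells in 50% Matrigel/PBS injected s.c. into flank of female CD1-nude mice; dosing began after 2 wk at mean tumour 0.2 cm³, n = 5/group. […] Body weight and signs monitored; treatment ended day 16.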

NCI-N87 [2] = test: Synergistic antiproliferative activity against human NCI-N87 cells assessed as combination index at ED90 treated 24 hrs prior to lapatinib and measured after 72 hrs by celltiter-glo assay; assay type: functional; settings: time 96 hrs
NCI-H460 [3] = test: Synergistic antiproliferative activity against human NCI-H460 cells assessed as combination index at ED25 to ED90 measured after 72 hrs in presence of gemcitabine by celltiter-glo assay; assay type: functional
NCI-H292 [4] = test: Synergistic antiproliferative activity against human NCI-H292 cells assessed as combination index at ED75 measured after 72 hrs in presence of erlotinib by celltiter-glo assay; assay type: functional
NCI-N87 [5] = test: Antiproliferative activity against human NCI-N87 cells assessed as reduction in cell proliferation measured after 72 hrs by celltiter-glo assay; assay type: functional, cell-based; settings: NCI-N87, 72 h
Outline: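 Cells in RPMI 1640 with 10% heat-inactivated FBS at 37°C and 5% CO₂ were seeded at 2 to 3 × 10³ per well. […] Growth was read as cellular ATP by CellTiter-Glo.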

NCI-H460 [6] = test: Synergistic antiproliferative activity against human NCI-H460 cells assessed as combination index at ED50 measured after 72 hrs in presence of 5-FU by celltiter-glo assay; assay type: functional
Calu-6 = test: Synergistic antiproliferative activity against human Calu-6 cells assessed as combination index at ED90 measured after 72 hrs in presence of erlotinib by celltiter-glo assay; assay type: functional
Outline: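 Cells grown in RPMI 1640 with 10% heat-inactivated FBS at 37°C, 5% CO₂. Seeded at 2 to 3 × 10³ per well; drugs added 24 h later. […] Viability read as cellular ATP by CellTiter-Glo. CI calculated by Chou–Talalay from median-effect plots at ED50, ED75 and ED90.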

NCI-H441 = test: Synergistic antiproliferative activity against human NCI-H441 cells assessed as combination index at ED25 to ED90 measured after 72 hrs in presence of carboplatin by celltiter-glo assay; assay type: functional
[7] = Toxicity in human PC-3 cells xenografted CD1 nude mouse assessed as body weight loss at 120 mg/kg, po administered 3 times per week for 2 weeks measured on day 15; assay type: organism-based; settings: in vivo, 360 h, time 15 day
Outline: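 Male CD1-nude mice with s.c. PC-3 tumours (50% Matrigel/50% PBS, left flank), randomized at mean 0.2 cm³, n=5/group, treated from 25 d post-implant. Body weight monitored versus vehicle-only controls.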

[8] = Toxicity in human NCI-H292 cells xenografted CD-1 mouse assessed as weight loss at 360 mg/kg, po administered once a week for 2 weeks starting 2 hrs post-erlotinib treatment and measured on day 16; assay type: organism-based; settings: in vivo, 384 h, time 16 day
Outline: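 Female CD1-nude mice bearing s.c. NCI-H292 tumours (cells in 50% Matrigel/50% PBS, left flank), randomized at mean 0.2 cm³, n=5/group. Body weight monitored; treatment period ended day 16.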

PC-3 = test: Antitumor activity against human PC-3 cells xenografted in CD1 nude mouse assessed as reduction in tumor volume at 120 mg/kg, po administered 3 times per week for 2 weeks and measured during compound dosing by caliper method; assay type: functional, organism-based
Outline: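 Male CD1-nude mice received s.c. PC-3 cells and were treated from day 25 after implant, at 0.2 cm³, n = 5. Docetaxel (0.73% ethanol in saline) was given at 5 mg/kg i.v. on day 0. MK-2206 (30% Captisol) was given at 120 mg/kg po on days 1, 3, 5, 8, 10, 12. Caliper volume twice weekly.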

[9] = target: RAC-alpha serine/threonine-protein kinase (Homo sapiens) (UniProt P31749); test: Inhibition of AKT in human HCC827 cells assessed as reduction in PRAS40 phosphorylation at T246 residue at 5 umol/L measured after 5 hrs by Western blot analysis; assay type: cell-based; settings: dose 5.0 µmol/L
Sequence of RAC-alpha serine/threonine-protein kinase (Homo sapiens) (P31749 whole entry): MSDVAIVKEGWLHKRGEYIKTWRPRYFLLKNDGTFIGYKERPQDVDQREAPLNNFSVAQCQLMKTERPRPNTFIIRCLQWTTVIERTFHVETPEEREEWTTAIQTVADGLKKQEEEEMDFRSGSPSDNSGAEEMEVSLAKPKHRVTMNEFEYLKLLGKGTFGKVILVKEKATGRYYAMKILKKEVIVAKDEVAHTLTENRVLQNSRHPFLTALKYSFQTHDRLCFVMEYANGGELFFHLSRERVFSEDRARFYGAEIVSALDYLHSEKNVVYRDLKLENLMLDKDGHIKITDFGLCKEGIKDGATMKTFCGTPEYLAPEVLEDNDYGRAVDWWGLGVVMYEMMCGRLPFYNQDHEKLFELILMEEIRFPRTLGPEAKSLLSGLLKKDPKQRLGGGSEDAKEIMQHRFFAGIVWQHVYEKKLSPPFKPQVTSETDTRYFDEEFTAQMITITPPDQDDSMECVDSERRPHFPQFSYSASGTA

MDA-MB-468 = test: Synergistic antiproliferative activity against lapatinib pretreated human MDA-MB-468 cells assessed as combination index at ED90 measured after 72 hrs by celltiter-glo assay; assay type: functional
UMC-11 = test: Synergistic antiproliferative activity against human UMC-11 cells assessed as combination index at ED25 to ED90 measured after 72 hrs in presence of carboplatin by celltiter-glo assay; assay type: functional
[10] = In vivo inhibition of AKT phosphorylation at S473 residue in human NCI-H292 cells xenografted mouse at 120 mg/kg, po administered as single dose 2 hrs post-erlotinib treatment measured after 12 hrs by Western blot analysis relative to control; assay type: functional
NCI-H460 [11] = test: Antitumor activity against human NCI-H460 cells xenografted in CD1 nude mouse assessed as reduction in tumor volume at 120 mg/kg, po administered 3 times per week for 2 weeks in presence of gemcitabine by caliper method; assay type: functional, organism-based
Outline: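 NCI-H460 cells were injected s.c. in Matrigel/PBS into CD1-nude mice (female in the carboplatin study). Mice were randomized at 0.2 cm³, n = 5. Carboplatin was given at 50 mg/kg or gemcitabine at 100 mg/kg, i.v. in saline, on days 0 and 7. MK-2206 (30% Captisol) was given at 120 mg/kg po on days 0, 2, 4, 7, 9, 11. Tumors measured by caliper twice weekly.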

NCI-H460 [12] = test: Synergistic antiproliferative activity against human NCI-H460 cells assessed as combination index at ED50 measured after 72 hrs in presence of carboplatin by celltiter-glo assay; assay type: functional
NCI-H460 [13] = test: Synergistic antiproliferative activity against human NCI-H460 cells assessed as combination index at ED75 measured after 72 hrs in presence of doxorubicin by celltiter-glo assay; assay type: functional
NCI-H292 [14] = test: Antitumor activity against human NCI-H292 cells xenografted in CD-1 mouse assessed as tumor growth suppression at 360 mg/kg, po administered once a week for 2 weeks starting 2 hrs post-erlotinib treatment and measured twice a week during compound dosing by caliper method; assay type: functional, organism-based
Outline: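 Female CD1-nude mice carried s.c. NCI-H292 cells in Matrigel/PBS and were randomized at 0.2 cm³, n = 5. […] MK-2206 (30% Captisol) was given 2 h later at 120 mg/kg po on days 0, 2, 4, 7, 9, 11, or at 360 mg/kg on days 0 and 7. Control received vehicle. Caliper volume twice weekly.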

NCI-H460 [15] = test: Synergistic antiproliferative activity against human NCI-H460 cells assessed as combination index at ED50 measured after 72 hrs in presence of gemcitabine by celltiter-glo assay; assay type: functional
ZR-75-1 = test: Synergistic antiproliferative activity against human ZR-75-1 cells assessed as combination index at ED50 measured after 72 hrs in presence of docetaxel by celltiter-glo assay; assay type: functional

Cl.NC1(c2ccc(-c3nc4ccn5c(=O)[nH]nc5c4cc3-c3ccccc3)cc2)CCC1
CI50 (SK-OV-3): 0.18 | Activity [1]: Toxic | CI90 (NCI-N87 [2]): 0.18 | CI (NCI-H460 [3]): 0.33 | CI75 (NCI-H292 [4]): 0.31 | IC50 (NCI-N87 [5]): 1.6 µM | CI50 (NCI-H460 [6]): 0.66 | CI90 (Calu-6): 0.13 | CI (NCI-H441): 0.46 | Activity [7]: Non-Toxic | Activity [8]: Non-Toxic | Activity (PC-3): Active | inhibition [9]: Active | CI90 (MDA-MB-468): 0.18 | CI (UMC-11): 1.36 | inhibition in vivo at 120 mg/kg [10]: 79.9% | Activity (NCI-H460 [11]): Active | CI50 (NCI-H460 [12]): 0.35 | CI75 (NCI-H460 [13]): 0.18 | Activity (NCI-H292 [14]): Active | CI50 (NCI-H460 [15]): 0.33 | CI50 (ZR-75-1): 0.1
